H69AR growth 86K: growth inhibitors of human H69AR lung tumor cells | H69AR lung tumor viability, ATP luminescence, 72 h; stronger effect = lower value | viability, % at 10 µM | hit rate 6% among 85,000 | AID 598;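 active means viability at or below 40%; inactive means viability above 40%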;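 further: multidrug resistant small cell line overexpressing MRP-1 efflux transporter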
Lung fibro prol: blocks proliferation of human lung fibroblasts; LL 47 human lung fibroblast viability, ATP luminescence; stronger effect = lower value; viability, % at 10 µM; hit rate 1.1% among 85,000; AID 719;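 active means viability at or below 50% in the single dose screen; inactive means viability above 50%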;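 further: compound exposure lasted 72 h before the ATP readout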
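Test system: LL 47 human lung fibroblasts; Quantity: 1,150 cells/well; Buffer or medium: IMEM plus 15% FBS; Dosing: tenfold compound dosing solution, DMSO at 0.1%; Timing: overnight cell rest, 72 h compound treatment at 37 °C; Detection: ATP-based CellTiter-Glo luminescent readout; Read-out basis: viability percentage against median untreated-cell control; Controls: cell-only wells, no compound.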
Phagocyt inh: macrophage phagocytosis inhibition; J774A.1 macrophage IgG-bead phagocytosis, imaging; inhibition, % at 5 µM; hit rate 0.07% among 110,000;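 active means inhibition above the mean of the plate negative controls plus 5 SD, cut at about 13% in these data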;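 further: phagocytic index as fraction of beads internalized from green versus red external bead signal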
bCat KO growth: beta-catenin-lacking colon tumor cell growth suppression. AID 818. HCT116 beta-catenin knockout viability, CellTiter-Glo, 60 h; stronger effect = lower value. viability, % at 10 µM. hit rate 1.5% among 140,000;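 active means viability at or under a set limit, the compound median less 4 SD, cut at about 6% in these data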
PTEN del growth: suppresses growth of cells with PTEN deletion. HCT116 PTEN-null viability, CellTiter-Glo, 60 h; stronger effect = lower value. viability, % at 10 µM. hit rate 1.2% among 140,000. AID 827;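 active means viability at or below a set limit, 4 SD under the median of all tested compounds, cut at about 3.7% in these data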;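 further: PTEN knockout HCT116 line with beta catenin targeted HCT116 as companion control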
HUVEC inhibit: blocks proliferation of human endothelial cells | HUVEC proliferation, CellTiter-Glo luminescence, 72 h; stronger effect = lower value | viability, % at 10 µM (by protocol) | hit rate 1.1% among 86,000 | AID 648;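 active means viability at or below 30%; inactive means viability above 30%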
Numbers stand for hits; n = inactive; x = no result shown; [ ] = remark or other dose. Shown is part of a subset that was picked to be rich in hits.

SMILES	H69AR growth 86K	Lung fibro prol	Phagocyt inh	bCat KO growth	PTEN del growth	HUVEC inhibit
O=C(NNC(=O)C(c1ccccc1)c1ccccc1)c1ccccn1	x	x	n	4.8	n	x
COc1cc2cc(CN(Cc3ccc4c(c3)OCO4)C(=O)c3ccco3)c(=O)[nH]c2cc1OC	n	n	x	x	x	n
O=C(CSc1ccc2ccccc2n1)Nc1nsc(-c2ccc(Cl)cc2)n1	x	x	31.0[artifact]	n	n	x
O=C(CN1C(=O)COc2ccccc21)N1CCc2ccccc2C1	n	3.1	x	n	n	n
O=C(/C=C/c1ccccc1)NC(=S)NNC(=O)c1ccco1	24.9	n	x	n	n	n
COc1ccc(C2SCCN2C(=S)Nc2cccc(Cl)c2)cc1 (centres undefined)	x	x	n	n	n	x
O=C1COc2ccc(C(=O)CSc3nnnn3-c3ccccc3)cc2N1	n	n	n	n	n	n
COc1ccc(CCN2CCC(Nc3nc4ccccc4n3Cc3ccc(F)cc3)CC2)cc1	1.5	2.1	x	1.0	1.2	1.9
COC(=O)c1ccc2c(c1)N(Cc1nc(-c3ccc(Cl)cc3)oc1C)C(=O)C1CCCN21 (centres undefined)	14.5	n	x	x	x	n
CCOC(=O)c1sc(=S)n(C)c1NC(=O)c1ccccc1C	x	x	n	n	n	x
O=c1[nH]c2cc3c(cc2cc1C(c1nnnn1C1CCCC1)N1CCCc2ccccc21)OCCO3 (centres undefined)	n	n	n	x	x	n
C=CCSc1nc(C)c2cc(C)cc(C)c2n1	n	n	x	n	n	n
Cc1sc2c(c1C)c(=O)nc1scc(C)n12	n	n	x	x	x	n
COc1ccc(NC(=O)Nc2ccc(Cc3ccncc3)cc2)cc1OC	x	x	n	n	n	x
CCOC(=O)N1CCN(C(=O)c2ccc(Cl)c(S(=O)(=O)Nc3ccccc3)c2)CC1	31.6	n	n	n	n	n
Cc1cccc(NS(=O)(=O)c2cnc(Cl)c(Br)c2)n1	x	x	n	n	n	x
CCCOC(=O)c1ccc(Oc2cn[nH]c2-c2ccc(OCC)cc2O)cc1	2.7	n	n	n	n	9.5
CCn1c(NC(=O)c2cccc(Cn3cc(Cl)cn3)c2)nc2ccccc21	n	n	x	n	n	n
Cc1cc(N2CCC(C)CC2)nc(NCc2ccccc2)n1	x	x	n	2.8	n	x
CCn1c(COc2ccc(C)cc2)nnc1SCC(=O)Nc1cc(OC)ccc1OC	18.4	n	n	n	n	n
COc1ccc(NS(=O)(=O)c2cccc(C(=O)NNC(=O)c3cc(C)oc3C)c2)cc1	x	x	x	n	n	x
CC1=C(C(=O)OC2CCCCCCC2)C(c2cc3c(cc2Br)OCO3)CC(=O)N1 (centres undefined)	5.8	n	n	n	n	5.0
COC(=O)CSc1nc2cc(OC)ccc2cc1C#N	n	n	n	n	n	n
CC1CCCCN1c1nc(-c2ccncc2)nc2ccccc12 (centres undefined)	n	n	n	n	n	n
COC(=O)c1[nH]c2ccccc2c1NC(=O)CN1CCN(C/C=C/c2ccccc2)CC1	n	n	n	n	n	n
SMILES	H69AR growth 86K	Lung fibro prol	Phagocyt inh	bCat KO growth	PTEN del growth	HUVEC inhibit
c1ccc2[nH]c(CN3CCN(c4ncnc5c4oc4ccccc45)CC3)nc2c1	7.1	n	n	n	n	n
Cc1sc2ncnc(SCc3ccco3)c2c1C	n	n	n	n	n	n
COc1ccc(-c2cc3nc(C)cc(C)n3n2)c(OC)c1	n	n	x	x	x	n
COc1ccc(-c2cc(-c3c(O)c(OC)c4occc4c3OC)[nH]n2)cc1OC	26	n	x	n	n	n
CC1CCN(c2ccc(NC(=S)NC(=O)c3ccc(-c4cccc([N+](=O)[O-])c4)o3)cc2)CC1	24.7	n	n	n	n	n
CC(C)(C)Nc1nc(NC(C)(C)C)nc(-n2ccnc2)n1	30.7	n	n	n	n	n
Cc1cc(C)cc(N=Cc2ccc([N+](=O)[O-])s2)c1	x	x	n	1.9	1.8	x
O=C(CSc1ccc2nnc(-c3ccc(Cl)cc3)n2n1)N1CCCc2ccccc21	x	x	n	2.4	2.2	x
O=C(NC1CCCCC1)C(c1ccc2ncccc2c1)N(Cc1ccc(F)cc1)C(=O)c1cccs1 (centres undefined)	x	x	n	n	n	x
CCOC(=O)c1ccc(NC(=O)CN2C(=O)C(CC)SC(CC)C2=O)cc1 (centres undefined)	x	x	n	n	n	x
O=C(CSc1nnc(-c2cccnc2)o1)Oc1ccccc1	x	x	26[artifact]	n	n	x
O=C(CSc1oc(-c2ccc(F)cc2)nc1S(=O)(=O)c1ccc(F)cc1)NCC1CCCO1 (centres undefined)	n	14.4	x	n	n	n
OC1CCCN(Cc2ccc3ccc4cccc5ccc2c3c45)C1 (centres undefined)	n	49	x	1.3	2.2	2.4
Cc1ccc(C)c(OCC(=O)Nc2ccc3c(c2)OCO3)c1C	21.4	n	n	n	n	n
CCOC(=O)c1c(-c2ccc(F)cc2)csc1NC(=O)c1c(-c2ccccc2)noc1C	x	x	129[artifact]	n	n	x
CN(C)CCCn1c(NC(=O)C2CCCCC2)nc2ccccc21	n	n	n	n	n	n
CC(=O)c1c(C)[nH]c(C(=O)OC(C)C(=O)Nc2cc(S(=O)(=O)N3CCCCC3)ccc2Cl)c1C (centres undefined)	x	x	n	n	n	x
COc1ccc(-c2cc3ccccc3oc2=O)cc1NC(=O)c1ccc(Br)o1	31.6	n	n	n	n	n
O=C(NCCCN1CCOCC1)c1ccccc1	n	n	n	n	n	n
O=C(Nc1cccc(Oc2ccc3c(c2)C(=O)NC3=O)c1)c1cccs1	x	x	n	n	n	x
COc1ccc(C(C)(C)C)cc1NC(=O)c1cc(S(=O)(=O)N(C)C)ccc1N1CCCC1	x	x	n	n	n	x
O=C(NCc1ccccc1)c1ccc(CS(=O)(=O)c2ccccc2)o1	n	n	n	n	n	n
NS(=O)(=O)c1cnccc1Nc1ccc(Cl)c(Cl)c1	x	x	n	n	n	x
CN1CCN(c2ccc(S(=O)(=O)N3CCCCC3)cc2NC(=O)Cc2ccc(Cl)cc2)CC1	x	x	n	n	n	x
COC(=O)C1=C(C)N=c2s/c(=C3\C(=O)Nc4ccccc43)c(=O)n2C1c1ccccc1 (centres undefined)	0.9	n	x	n	n	3.3
SMILES	H69AR growth 86K	Lung fibro prol	Phagocyt inh	bCat KO growth	PTEN del growth	HUVEC inhibit
O=C(O)c1cc([N+](=O)[O-])c(N2CCCC2)c([N+](=O)[O-])c1	x	x	x	n	n	x
Cc1ccc(-c2nnc(N3CCN(C(=O)CSc4ncn[nH]4)CC3)c3ccccc23)cc1	n	2.9	x	n	n	n
O=C(c1ccc(C#CC2(O)CCCCC2)cc1)N1CCN(C(c2ccccc2)c2ccccc2)CC1	34	n	n	n	n	n
COc1ccc(CC(=O)Nc2ccc(-c3noc(-c4ccccc4OC)n3)cc2)cc1	16.9	n	n	n	n	26.0
COC(=O)c1ccc(/C=C/C(=O)c2ccc(OC)cc2)cc1	x	x	x	n	n	x
CCC(=O)Nc1ccc(Nc2nc(C)c([N+](=O)[O-])c(Nc3ccc(NC(=O)CC)cc3)n2)cc1	x	x	n	n	n	x
Cc1ccccc1Cn1c(=N)n(CC(=O)c2ccc([N+](=O)[O-])cc2)c2ccccc21	x	x	n	1.9	1.4	x
CC(C)Cc1ccc(C(C)C(=O)OCC(=O)c2c[nH]c3ccccc23)cc1 (centres undefined)	39.0	n	x	n	n	n
